# Several values for one entry are separate records, joined by “and”; a condition that tells them apart may be missing. Equal entries are not always repeated.
# Columns and labels:
# [1] = 3 + 3 dose‐escalation: dose‐limiting toxicity; assay type: in vivo, human; details: patients with advanced cancer
# [2] = Olaparib pharmacokinetics in human plasma; assay type: in vivo; details: Cycle 1 day 0, dose‐level 3 (MTD), olaparib 75 mg tablets, N=6, plasma
# [3] = tested on: PAR levels (balance of PARP and PARG activity) in peripheral blood mononuclear cells; assay: Radiation‐enhanced‐PAR pharmacodynamic assay; assay type: in vivo, human; details: Day 8 vs before treatment, lowest dose‐level (25 mg olaparib BID), ex vivo 8 Gy
# Method in brief: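 Venous blood (16 mL, mononuclear cell preparation citrate tubes) was drawn pre-dose Day 0 and Day 8 of cycle 1; olaparib BID from Day 0, carboplatin AUC 3 mg*min/mL IV Day 1 at this level. Three independent samples of 2 × 10⁶ PBMCs were irradiated ex vivo with 8 Gy on ice, then held 1 h on ice. PAR was quantified by HT-PARP in vivo pharmacodynamics Assay II (NCI protocol). Reduction = ([Day 0 − Day 8]/Day 0) × 100%.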
# [4] = tablet 300 mg vs capsule 400 mg; cited from earlier work
# Carboplatin = assay type: in vivo, human; details: Cycle 1 day 1, plasma ultrafiltrate, target AUC 4, N=21 (dose‐level 1‐4)
# Method in brief: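 Platinum from carboplatin measured in plasma and plasma ultrafiltrate by ICPMS with iridium internal standard. Carboplatin was given as a 30-min IV infusion on Day 1, dosed by Calvert formula (Cockcroft-Gault GFR), alongside oral olaparib BID from Day 0. Blood (4 mL) was sampled 0.25, 0.5, 1, 2, 4, 6, 8, 10, 24 and 48 h post-infusion. AUC0-48 calculated.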
# [5] = once per 21‐day cycle with olaparib capsules 400 mg BID Day 1 to 7; cited from earlier work
SMILES,"Maximum tolerable dose (MTD), olaparib part ([1]; olaparib tablets continuously with carboplatin AUC 4 mg*min/mL d1/d22, two cycles)",Olaparib AUC0-12 (mean) [2],Relative reduction in PAR levels in PBMCs [3],AUC of the tablet formulation (300 mg) higher than the capsule formulation (400 mg) [4],"Maximum tolerable dose (MTD), carboplatin part (target AUC) ([1]; carboplatin d1/d22 with olaparib tablets 75 mg BID, two cycles)",Carboplatin AUC0-48 (mean) (Carboplatin),"MTD, carboplatin part (target AUC) [5]"
O=C(c1cc(Cc2n[nH]c(=O)c3ccccc23)ccc1F)N1CCN(C(=O)C2CC2)CC1 [olaparib],75 mg BID,15500 ng·h/mL,97.5% ± 0.1%,13%,,,
N.N.O=C([O-])C1(C(=O)[O-])CCC1.[Pt+2] [carboplatin],,,,,4 mg·min/mL,5.10 mg·min/mL and 5.1 mg·min/mL and 5 mg·min/mL,5 mg·min/mL
